{
  "source": "paper PMC3969666",
  "about": "(Pharmacognosy Magazine, 2014)",
  "key": {"[1]": {"details": "enhancement of FD4 absorption; ref 17 (Gao et al., 2008); cited from earlier work"}, "[2]": {"system": "influenza virus strain A/PR8/34(H1N1)", "format": "cell-based, influenza virus A/PR8/34(H1N1) in MDCK cells"}, "Caco-2 cells": {"system": "Caco-2 cells", "assay": "MTT cytotoxicity test of absorption enhancers with SHL on Caco-2 cells", "format": "cell-based", "details": "24 h, with addition of SHL, tested 0.005-1.28 mg/mL"}, "[3]": {"system": "gastrointestinal membrane", "assay": "Gastrointestinal membrane toxicity by morphological observation", "format": "in vivo", "details": "rat", "in_short": "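Male Sprague–Dawley rats (~250 g) given SHL with or without absorption enhancers by oral gavage. After 8 h exposure, stomach, jejunum and colon were sectioned, with two sections per tissue on each slide. Sections were HE-stained and examined microscopically for mucosal morphology.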"}},
  "data": [
    {"molecule": "chitosan hexamer", "values": [
      {"measurement": "concentration at which absorption enhancing effect is almost saturable", "setting": "[1]", "value": "~0.5 % (w/v)"}
    ]},
    {"molecule": "NC(=O)c1ncn([C@@H]2O[C@H](CO)[C@@H](O)[C@H]2O)n1", "note": "[ribavirin, Ribavirin]", "values": [
      {"measurement": "inhibition rate on influenza virus", "setting": "[2]", "value": "remarkable increase in inhibition rate"}
    ]},
    {"molecule": "CCCCCCCCCC(=O)[O-].[Na+]", "note": "[sodium caprate]", "values": [
      {"measurement": "concentration safe for the Caco-2 cells", "setting": "Caco-2 cells", "value": "up to 0.64 mg/mL"},
      {"measurement": "damage in the small intestine", "setting": "[3]; oral with SHL, 150 mg/kg", "value": "significant damage in the small intestine"},
      {"measurement": "change in the morphology of the gastrointestinal membrane", "setting": "[3]; oral with SHL, 25, 50, 100 mg/kg, 8 h exposure", "value": "did not cause any significant change"},
      {"measurement": "damage in the gastro and colon tissues", "setting": "[3]; oral with SHL, different dosages (25-150 mg/kg)", "value": "no significant damage"}
    ]}
  ]
}
